In ChEMBL document CHEMBL3259639, “RE12 derivatives displaying Vaccinia H1-related phosphatase (VHR) inhibition in the presence of detergent and their anti-proliferative activity against HeLa cells” (Bioorg Med Chem, 2014) one finds inhibition and IC50 data, which are given here for 13 compounds.

Experiment [1] has as its system HeLa. Description: Antiproliferative activity against human HeLa cells at 20 uM after 48 hrs incubation by Alamar Blue assay. Type of experiment: functional, cell-based. The gist of the method: (§1)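 HeLa cells plated at 3 x 10^3 cells/well, treated 48 h at a single concentration (20 or 30 µM as per line); viability by Alamar Blue added for 3 h at 37 °C, 5% CO2, fluorescence at 530 nm ex/590 nm em; percent inhibition of proliferation.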
(The colour change of resazurin is a common sign of viable cells or microbes.)

The test system of experiment [2] is HeLa. The experiment can be described thus: Antiproliferative activity against human HeLa cells at 30 uM after 48 hrs incubation by Alamar Blue assay. Type of experiment: functional, cell-based. The gist of the method: as §1
The target of experiment [3] is T1, Dual specificity protein phosphatase 3 (Homo sapiens, UniProt P51452). Description: Inhibition of Vaccinia H1-related phosphatase (unknown origin) by fluorescence emission assay in presence of 0.001% NP-40.
Target sequence in this assay (P51452 whole entry): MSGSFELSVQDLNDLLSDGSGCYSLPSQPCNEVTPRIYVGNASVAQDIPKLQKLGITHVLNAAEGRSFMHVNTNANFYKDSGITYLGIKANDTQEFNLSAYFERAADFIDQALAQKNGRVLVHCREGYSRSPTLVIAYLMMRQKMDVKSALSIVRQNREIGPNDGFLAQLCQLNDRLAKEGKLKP
The target in experiment [4] is T1, Dual specificity protein phosphatase 3. Description: Inhibition of Vaccinia H1-related phosphatase (unknown origin) by fluorescence emission assay. A digest of the protocol:
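Purified VHR (22 ng) preincubated with or without compound 30 min at 37 °C in 50 mM succinate, 1 mM EDTA, 150 mM NaCl, 1 mM DTT, pH 6.0, 0.001% NP-40; reaction begun with 10 µM O-methylfluorescein phosphate, 10 min at 37 °C; product fluorescence at 485 nm ex/530 nm em; IC50 from sigmoid dose-response curve.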
Target sequence in this assay (P51452 whole entry): as above

Experiment [5] has the same target. Conditions: 100 uM.
Target sequence in this assay (P51452 whole entry, looked up): as the sequence (P51452 whole entry) above
The test system of experiment [6] is HeLa. Description: Antiproliferative activity against human HeLa cells after 48 hrs incubation by Alamar Blue assay. The experiment is classed as functional, cell-based. A digest of the protocol:
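HeLa cells seeded at 3 x 10^3 cells/well, exposed to compounds for 48 h; Alamar Blue then added and incubated 3 h at 37 °C, 5% CO2; fluorescence read at 530 nm excitation/590 nm emission. IC50 taken from sigmoid dose-response curve.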

Active and inactive are the calls of the source. No cut-off for these calls is given here. A value given as a limit tells only on which side of the number the result lay.

Turning to `Cc1cccc(CN/C(CCCCc2ccccc2OCc2ccccc2)=C2\C(=O)OC(CO)C2=O)c1` (stereo unspecified), the inhibition entry in experiment [1] and in experiment [2] was “Active” throughout.

One may read the IC50 as the concentration that gives 50% inhibition. Turning to `CCCCCCCCCCCCCCC/C(NCc1cccc(C)c1)=C1/C(=O)OC(CO)C1=O` (stereo unspecified), the IC50 in experiment [3] was greater than 100 µM; in experiment [4] it was 1.6 µM. For the same compound, the inhibition result in experiment [1] and in experiment [2] was “Active” each time. Besides, the inhibition entry in experiment [5] was “inactive”.

With `Cc1cccc(CN/C(CCCCc2ccc(OCc3ccccc3Cl)cc2)=C2\C(=O)OC(CO)C2=O)c1` (stereo unspecified), the IC50 in experiment [6] worked out at 10.6 µM.

Regarding `Cc1cccc(CN/C(CCCCc2ccc(OCc3ccc(Cl)cc3)cc2)=C2\C(=O)OC(CO)C2=O)c1` (stereo unspecified), the inhibition entry in experiment [2] was “Active”.

In the case of `Cc1cccc(CN/C(CCCCc2ccccc2OCc2cccc(Cl)c2)=C2\C(=O)OC(CO)C2=O)c1` (stereo unspecified), the inhibition entry in experiment [1] and in experiment [2] was “Active” in each case.

Take `Cc1cccc(CN/C(CCCCc2cccc(OCc3cccc(Cl)c3)c2)=C2\C(=O)OC(CO)C2=O)c1` (stereo unspecified): the inhibition entry in experiment [1] and in experiment [2] was “Active” each time.

Turning to `Cc1cccc(CN/C(CCCCc2cccc(OCc3ccc(Cl)cc3)c2)=C2\C(=O)OC(CO)C2=O)c1` (stereo unspecified), the inhibition result in experiment [1] and in experiment [2] was “Active” in each case.

For `Cc1cccc(CN/C(CCCCc2ccccc2OCc2ccccc2Cl)=C2\C(=O)OC(CO)C2=O)c1` (stereo unspecified), the inhibition result in experiment [1] and in experiment [2] was “Active” in each case.

Regarding `Cc1cccc(CN/C(CCCCc2ccccc2OCc2ccc([N+](=O)[O-])cc2)=C2\C(=O)OC(CO)C2=O)c1` (stereo unspecified), the inhibition result in experiment [1] and in experiment [2] was “Active” in each case.

Regarding `Cc1cccc(CN/C(CCCCc2ccccc2OCc2ccc(C(F)(F)F)cc2)=C2\C(=O)OC(CO)C2=O)c1` (stereo unspecified), the inhibition entry in experiment [1] and in experiment [2] was “Active” each time.

Turning to `Cc1cccc(CN/C(CCCCc2ccccc2OCc2ccc(Cl)cc2)=C2\C(=O)OC(CO)C2=O)c1` (stereo unspecified), the inhibition result in experiment [1] and in experiment [2] was “Active” in each case.

`Cc1cccc(CN/C(CCCCc2cccc(OCc3ccccc3Cl)c2)=C2\C(=O)OC(CO)C2=O)c1` (stereo unspecified): the inhibition result in experiment [1] and in experiment [2] was “Active” each time.

`Cc1cccc(CN/C(CCCCc2ccc(OCc3cccc(Cl)c3)cc2)=C2\C(=O)OC(CO)C2=O)c1` (stereo unspecified) came in with an IC50 in experiment [6] of 7.8 µM.
